From ChEMBL document CHEMBL4152188, “Design, synthesis and biological evaluation of C(4) substituted monobactams as antibacterial agents against multidrug-resistant Gram-negative bacteria” (Eur J Med Chem, 2018)
Converted amounts (≈) assume the structure as drawn.

Key:
Assay type in all cases: functional
[1] = system: Pseudomonas aeruginosa; experiment: Antibacterial activity against IMP-4 producing Pseudomonas aeruginosa isolate 207272 after 18 hrs in presence of BPL by CLSI broth microdilution method; details: isolate 207272, 18 h
Procedure, shortened: (§1)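 CLSI broth microdilution against clinical isolates (ESBL E. coli, KPC-2 MDR K. pneumoniae, IMP-4 MDR P. aeruginosa; five per species). Iron limitation: Mueller-Hinton broth supplemented with 16 mg/liter 2,2'-bipyridyl to complex iron and induce iron uptake systems. Read-out: MIC.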

[2] = system: Klebsiella pneumoniae; experiment: Antibacterial activity against KPC-2 producing Klebsiella pneumoniae isolate 212232 after 18 hrs by CLSI broth microdilution method; details: isolate 212232, 18 h
[3] = system: Pseudomonas aeruginosa; experiment: Selectivity index, ratio of MIC for against IMP-4 producing Pseudomonas aeruginosa isolate 208247 to MIC for against IMP-4 producing Pseudomonas aeruginosa isolate 208247 in presence of BPL
[4] = system: Escherichia coli; experiment: Antibacterial activity against Escherichia coli isolate 210737 after 18 hrs by CLSI broth microdilution method; details: isolate 210737, 18 h
[5] = system: Pseudomonas aeruginosa; experiment: Antibacterial activity against IMP-4 producing Pseudomonas aeruginosa isolate 209321 after 18 hrs in presence of BPL by CLSI broth microdilution method; details: isolate 209321, 18 h; procedure, shortened: as §1
[6] = system: Pseudomonas aeruginosa; experiment: Antibacterial activity against IMP-4 producing Pseudomonas aeruginosa isolate 207272 after 18 hrs by CLSI broth microdilution method; details: isolate 207272, 18 h
[7] = system: Pseudomonas aeruginosa; experiment: Antibacterial activity against IMP-4 producing Pseudomonas aeruginosa isolate 208247 after 18 hrs in presence of BPL by CLSI broth microdilution method; details: isolate 208247, 18 h; procedure, shortened: as §1
[8] = system: Klebsiella pneumoniae; experiment: Selectivity index, ratio of MIC for against KPC-2 producing Klebsiella pneumoniae isolate 212423 to MIC for against KPC-2 producing Klebsiella pneumoniae isolate 212423 in presence of BPL
[9] = system: Klebsiella pneumoniae; experiment: Antibacterial activity against KPC-2 producing Klebsiella pneumoniae isolate 209632 after 18 hrs in presence of BPL by CLSI broth microdilution method; details: isolate 209632, 18 h; procedure, shortened: as §1
[10] = system: Klebsiella pneumoniae; experiment: Antibacterial activity against KPC-2 producing Klebsiella pneumoniae isolate 212423 after 18 hrs in presence of BPL by CLSI broth microdilution method; details: isolate 212423, 18 h; procedure, shortened: as §1
[11] = system: Escherichia coli; experiment: Antibacterial activity against extended-spectrum beta-lactamase producing Escherichia coli isolate 208687 after 18 hrs by CLSI broth microdilution method; details: isolate 208687, 18 h
[12] = system: Pseudomonas aeruginosa; experiment: Selectivity index, ratio of MIC for against IMP-4 producing Pseudomonas aeruginosa isolate 209471 to MIC for against IMP-4 producing Pseudomonas aeruginosa isolate 209471 in presence of BPL
[13] = system: Escherichia coli; experiment: Antibacterial activity against extended-spectrum beta-lactamase producing Escherichia coli isolate 106342 after 18 hrs by CLSI broth microdilution method; details: isolate 106342, 18 h
[14] = system: Pseudomonas aeruginosa; experiment: Selectivity index, ratio of MIC for against IMP-4 producing Pseudomonas aeruginosa isolate 212886 to MIC for against IMP-4 producing Pseudomonas aeruginosa isolate 212886 in presence of BPL
[15] = system: Escherichia coli; experiment: Antibacterial activity against extended-spectrum beta-lactamase producing Escherichia coli isolate 106342 after 18 hrs in presence of BPL by CLSI broth microdilution method; details: isolate 106342, 18 h; procedure, shortened: as §1
[16] = system: Pseudomonas aeruginosa; experiment: Antibacterial activity against IMP-4 producing Pseudomonas aeruginosa isolate 209471 after 18 hrs in presence of BPL by CLSI broth microdilution method; details: isolate 209471, 18 h; procedure, shortened: as §1
[17] = system: Escherichia coli; experiment: Selectivity index, ratio of MIC for against Escherichia coli isolate 210737 to MIC for Escherichia coli isolate 210737 in presence of BPL
[18] = system: Pseudomonas aeruginosa; experiment: Antibacterial activity against IMP-4 producing Pseudomonas aeruginosa isolate 208247 after 18 hrs by CLSI broth microdilution method; details: isolate 208247, 18 h
[19] = system: Pseudomonas aeruginosa; experiment: Antibacterial activity against IMP-4 producing Pseudomonas aeruginosa isolate 212886 after 18 hrs by CLSI broth microdilution method; details: isolate 212886, 18 h
[20] = system: Pseudomonas aeruginosa; experiment: Selectivity index, ratio of MIC for against IMP-4 producing Pseudomonas aeruginosa isolate 209321 to MIC for against IMP-4 producing Pseudomonas aeruginosa isolate 209321 in presence of BPL
[21] = system: Klebsiella pneumoniae; experiment: Antibacterial activity against KPC-2 producing Klebsiella pneumoniae isolate 209632 after 18 hrs by CLSI broth microdilution method; details: isolate 209632, 18 h
[22] = system: Klebsiella pneumoniae; experiment: Selectivity index, ratio of MIC for against KPC-2 producing Klebsiella pneumoniae isolate 209735 to MIC for against KPC-2 producing Klebsiella pneumoniae isolate 209735 in presence of BPL
[23] = system: Pseudomonas aeruginosa; experiment: Selectivity index, ratio of MIC for against IMP-4 producing Pseudomonas aeruginosa isolate 207272 to MIC for against IMP-4 producing Pseudomonas aeruginosa isolate 207272 in presence of BPL
[24] = system: Klebsiella pneumoniae; experiment: Antibacterial activity against KPC-2 producing Klebsiella pneumoniae isolate 212232 after 18 hrs in presence of BPL by CLSI broth microdilution method; details: isolate 212232, 18 h; procedure, shortened: as §1
[25] = system: Escherichia coli; experiment: Antibacterial activity against extended-spectrum beta-lactamase producing Escherichia coli isolate 212648 after 18 hrs in presence of BPL by CLSI broth microdilution method; details: isolate 212648, 18 h; procedure, shortened: as §1
[26] = system: Escherichia coli; experiment: Antibacterial activity against extended-spectrum beta-lactamase producing Escherichia coli isolate 209285 after 18 hrs by CLSI broth microdilution method; details: isolate 209285, 18 h
[27] = system: Escherichia coli; experiment: Antibacterial activity against Escherichia coli isolate 210737 after 18 hrs in presence of BPL by CLSI broth microdilution method; details: isolate 210737, 18 h; procedure, shortened: as §1
[28] = system: Pseudomonas aeruginosa; experiment: Antibacterial activity against IMP-4 producing Pseudomonas aeruginosa isolate 209321 after 18 hrs by CLSI broth microdilution method; details: isolate 209321, 18 h
[29] = system: Klebsiella pneumoniae; experiment: Antibacterial activity against KPC-2 producing Klebsiella pneumoniae isolate 209735 after 18 hrs by CLSI broth microdilution method; details: isolate 209735, 18 h
[30] = system: Escherichia coli; experiment: Antibacterial activity against extended-spectrum beta-lactamase producing Escherichia coli isolate 212648 after 18 hrs by CLSI broth microdilution method; details: isolate 212648, 18 h
[31] = system: Escherichia coli; experiment: Selectivity index, ratio of MIC for against extended-spectrum beta-lactamase producing Escherichia coli isolate 208687 to MIC for extended-spectrum beta-lactamase producing Escherichia coli isolate 208687 in presence of BPL
[32] = system: Escherichia coli; experiment: Antibacterial activity against extended-spectrum beta-lactamase producing Escherichia coli isolate 209285 after 18 hrs in presence of BPL by CLSI broth microdilution method; details: isolate 209285, 18 h; procedure, shortened: as §1
[33] = system: Pseudomonas aeruginosa; experiment: Antibacterial activity against IMP-4 producing Pseudomonas aeruginosa isolate 209471 after 18 hrs by CLSI broth microdilution method; details: isolate 209471, 18 h
[34] = system: Pseudomonas aeruginosa; experiment: Antibacterial activity against IMP-4 producing Pseudomonas aeruginosa isolate 212886 after 18 hrs in presence of BPL by CLSI broth microdilution method; details: isolate 212886, 18 h; procedure, shortened: as §1
[35] = system: Klebsiella pneumoniae; experiment: Antibacterial activity against KPC-2 producing Klebsiella pneumoniae isolate 212229 after 18 hrs in presence of BPL by CLSI broth microdilution method; details: isolate 212229, 18 h; procedure, shortened: as §1
[36] = system: Klebsiella pneumoniae; experiment: Antibacterial activity against KPC-2 producing Klebsiella pneumoniae isolate 209735 after 18 hrs in presence of BPL by CLSI broth microdilution method; details: isolate 209735, 18 h; procedure, shortened: as §1
[37] = system: Klebsiella pneumoniae; experiment: Antibacterial activity against KPC-2 producing Klebsiella pneumoniae isolate 212423 after 18 hrs by CLSI broth microdilution method; details: isolate 212423, 18 h
[38] = system: Escherichia coli; experiment: Selectivity index, ratio of MIC for against extended-spectrum beta-lactamase producing Escherichia coli isolate 212648 to MIC for extended-spectrum beta-lactamase producing Escherichia coli isolate 212648 in presence of BPL
[39] = system: Klebsiella pneumoniae; experiment: Selectivity index, ratio of MIC for against KPC-2 producing Klebsiella pneumoniae isolate 212232 to MIC for against KPC-2 producing Klebsiella pneumoniae isolate 212232 in presence of BPL
[40] = system: Klebsiella pneumoniae; experiment: Antibacterial activity against KPC-2 producing Klebsiella pneumoniae isolate 212229 after 18 hrs by CLSI broth microdilution method; details: isolate 212229, 18 h
[41] = system: Escherichia coli; experiment: Selectivity index, ratio of MIC for against extended-spectrum beta-lactamase producing Escherichia coli isolate 209285 to MIC for extended-spectrum beta-lactamase producing Escherichia coli isolate 209285 in presence of BPL
[42] = system: Escherichia coli; experiment: Selectivity index, ratio of MIC for against extended-spectrum beta-lactamase producing Escherichia coli isolate 106342 to MIC for extended-spectrum beta-lactamase producing Escherichia coli isolate 106342 in presence of BPL
[43] = system: Klebsiella pneumoniae; experiment: Selectivity index, ratio of MIC for against KPC-2 producing Klebsiella pneumoniae isolate 209632 to MIC for against KPC-2 producing Klebsiella pneumoniae isolate 209632 in presence of BPL
[44] = system: Klebsiella pneumoniae; experiment: Selectivity index, ratio of MIC for against KPC-2 producing Klebsiella pneumoniae isolate 212229 to MIC for against KPC-2 producing Klebsiella pneumoniae isolate 212229 in presence of BPL
[45] = system: Escherichia coli; experiment: Antibacterial activity against extended-spectrum beta-lactamase producing Escherichia coli isolate 208687 after 18 hrs in presence of BPL by CLSI broth microdilution method; details: isolate 208687, 18 h; procedure, shortened: as §1

**Q.** What does the source list for `Cc1nnc(SC[C@@H]2[C@H](NC(=O)/C(=N\OC(c3cc(=O)c(O)cn3O)C(C)C)c3csc(N)n3)C(=O)N2S(=O)(=O)O)s1` (stereo not given in full)?
**A.** MIC [1]: 64 µg/mL; MIC [2]: 2 µg/mL (≈ 3.03 µM); Selectivity Index [3]: 1 - 4; MIC [4]: 0.5 µg/mL (≈ 0.757 µM); MIC [5]: 64 µg/mL; MIC [6]: 64 µg/mL (≈ 96.9 µM); MIC [7]: > 64 µg/mL; Selectivity Index [8]: 2; MIC [9]: 0.25 µg/mL; MIC [10]: 0.5 µg/mL; MIC [11]: 2 µg/mL (≈ 3.03 µM); Selectivity Index [12]: 1; MIC [13]: 1 µg/mL (≈ 1.51 µM); Selectivity Index [14]: >4; MIC [15]: 0.5 µg/mL; MIC [16]: 32 µg/mL; Selectivity Index [17]: 2; MIC [18]: > 64 µg/mL; MIC [19]: > 64 µg/mL; Selectivity Index [20]: 1; MIC [21]: 1 µg/mL (≈ 1.51 µM); Selectivity Index [22]: 2; Selectivity Index [23]: 1; MIC [24]: 0.25 µg/mL; MIC [25]: 0.25 µg/mL; MIC [26]: 4 µg/mL (≈ 6.05 µM); MIC [27]: 0.25 µg/mL; MIC [28]: 64 µg/mL (≈ 96.9 µM); MIC [29]: 1 µg/mL (≈ 1.51 µM); MIC [30]: 0.5 µg/mL (≈ 0.757 µM); Selectivity Index [31]: 16; MIC [32]: 1 µg/mL; MIC [33]: 32 µg/mL (≈ 48.4 µM); MIC [34]: 16 µg/mL; MIC [35]: 0.5 µg/mL; MIC [36]: 0.5 µg/mL; MIC [37]: 1 µg/mL (≈ 1.51 µM); Selectivity Index [38]: 2; Selectivity Index [39]: 8; MIC [40]: 1 µg/mL (≈ 1.51 µM); Selectivity Index [41]: 4; Selectivity Index [42]: 2; Selectivity Index [43]: 4; Selectivity Index [44]: 2; MIC [45]: 0.125 µg/mL
